Legend:
[1] = biological target: Cyclin-G-associated kinase (Homo sapiens) (UniProt O14976); test: Inhibition of GAK (unknown origin) assessed as remaining activity at 10 uM by ATP-competition binding assay relative to control
[2] = biological target: Serine/threonine-protein kinase D2 (Homo sapiens, UniProt Q9BZL6); test: Inhibition of PKD2 in human HeLa cells lysate pre incubated for 15 mins followed by ADP acyl phosphate probe addition and measured after 10 mins by LC-MS/MS analysis; format: subcellular
Sequence of Serine/threonine-protein kinase D2 (Q9BZL6 whole entry): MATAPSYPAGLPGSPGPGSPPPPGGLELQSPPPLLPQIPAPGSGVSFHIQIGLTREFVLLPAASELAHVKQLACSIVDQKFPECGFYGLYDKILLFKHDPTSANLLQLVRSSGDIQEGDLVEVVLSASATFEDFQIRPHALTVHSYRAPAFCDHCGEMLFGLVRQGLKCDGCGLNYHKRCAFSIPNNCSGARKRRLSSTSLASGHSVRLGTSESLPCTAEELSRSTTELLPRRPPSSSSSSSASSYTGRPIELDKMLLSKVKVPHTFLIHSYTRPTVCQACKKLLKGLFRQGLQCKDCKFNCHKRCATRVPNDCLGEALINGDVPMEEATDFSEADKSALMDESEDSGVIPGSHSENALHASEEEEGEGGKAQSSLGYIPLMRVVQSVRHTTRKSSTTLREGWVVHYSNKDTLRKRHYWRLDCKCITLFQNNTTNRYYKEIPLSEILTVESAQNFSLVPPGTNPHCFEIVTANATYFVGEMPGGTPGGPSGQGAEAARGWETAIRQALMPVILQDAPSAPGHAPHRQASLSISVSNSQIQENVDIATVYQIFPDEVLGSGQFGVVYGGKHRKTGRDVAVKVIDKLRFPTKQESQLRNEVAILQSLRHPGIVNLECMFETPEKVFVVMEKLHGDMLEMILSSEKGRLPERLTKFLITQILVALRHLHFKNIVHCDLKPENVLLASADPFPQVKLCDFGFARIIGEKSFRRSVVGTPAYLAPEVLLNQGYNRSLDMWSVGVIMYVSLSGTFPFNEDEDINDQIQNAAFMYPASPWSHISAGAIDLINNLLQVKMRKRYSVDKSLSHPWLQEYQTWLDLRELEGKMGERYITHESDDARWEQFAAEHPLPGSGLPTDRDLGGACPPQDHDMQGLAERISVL

[3] = biological target: Serine/threonine-protein kinase tousled-like 2 (Homo sapiens, UniProt Q86UE8); test: Inhibition of TLK2 in human HeLa cells lysate pre incubated for 15 mins followed by ADP acyl phosphate probe addition and measured after 10 mins by LC-MS/MS analysis; format: subcellular
Sequence of Serine/threonine-protein kinase tousled-like 2 (Q86UE8 whole entry): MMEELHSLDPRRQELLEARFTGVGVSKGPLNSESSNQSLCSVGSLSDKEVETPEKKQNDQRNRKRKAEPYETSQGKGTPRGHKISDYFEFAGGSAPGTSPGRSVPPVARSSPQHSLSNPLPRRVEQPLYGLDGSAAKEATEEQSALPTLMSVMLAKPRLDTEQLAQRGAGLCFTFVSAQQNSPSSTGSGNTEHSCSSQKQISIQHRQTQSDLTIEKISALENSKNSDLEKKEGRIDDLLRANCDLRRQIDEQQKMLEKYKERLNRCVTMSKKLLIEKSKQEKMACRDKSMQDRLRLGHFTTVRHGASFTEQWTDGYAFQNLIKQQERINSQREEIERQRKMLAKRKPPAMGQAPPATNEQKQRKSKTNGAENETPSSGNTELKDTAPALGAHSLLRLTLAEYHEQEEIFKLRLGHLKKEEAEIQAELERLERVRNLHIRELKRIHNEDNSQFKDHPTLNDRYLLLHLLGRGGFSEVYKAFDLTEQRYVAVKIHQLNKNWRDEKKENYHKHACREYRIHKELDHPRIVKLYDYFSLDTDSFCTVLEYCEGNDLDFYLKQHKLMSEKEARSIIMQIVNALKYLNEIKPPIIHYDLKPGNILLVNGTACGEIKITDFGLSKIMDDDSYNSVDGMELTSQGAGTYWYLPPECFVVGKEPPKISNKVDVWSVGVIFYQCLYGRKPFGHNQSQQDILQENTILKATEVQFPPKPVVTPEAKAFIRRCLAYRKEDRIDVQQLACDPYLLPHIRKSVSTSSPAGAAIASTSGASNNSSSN

[4] = biological target: T1, Mitogen-activated protein kinase kinase kinase kinase 2 (Homo sapiens) (UniProt Q12851); test: Inhibition of GCK in human HeLa cells lysate at 2 uM pre incubated for 15 mins followed by ADP acyl phosphate probe addition and measured after 10 mins by LC-MS/MS analysis relative to control; format: subcellular; details: time 25.0 min
T1 sequence (whole entry): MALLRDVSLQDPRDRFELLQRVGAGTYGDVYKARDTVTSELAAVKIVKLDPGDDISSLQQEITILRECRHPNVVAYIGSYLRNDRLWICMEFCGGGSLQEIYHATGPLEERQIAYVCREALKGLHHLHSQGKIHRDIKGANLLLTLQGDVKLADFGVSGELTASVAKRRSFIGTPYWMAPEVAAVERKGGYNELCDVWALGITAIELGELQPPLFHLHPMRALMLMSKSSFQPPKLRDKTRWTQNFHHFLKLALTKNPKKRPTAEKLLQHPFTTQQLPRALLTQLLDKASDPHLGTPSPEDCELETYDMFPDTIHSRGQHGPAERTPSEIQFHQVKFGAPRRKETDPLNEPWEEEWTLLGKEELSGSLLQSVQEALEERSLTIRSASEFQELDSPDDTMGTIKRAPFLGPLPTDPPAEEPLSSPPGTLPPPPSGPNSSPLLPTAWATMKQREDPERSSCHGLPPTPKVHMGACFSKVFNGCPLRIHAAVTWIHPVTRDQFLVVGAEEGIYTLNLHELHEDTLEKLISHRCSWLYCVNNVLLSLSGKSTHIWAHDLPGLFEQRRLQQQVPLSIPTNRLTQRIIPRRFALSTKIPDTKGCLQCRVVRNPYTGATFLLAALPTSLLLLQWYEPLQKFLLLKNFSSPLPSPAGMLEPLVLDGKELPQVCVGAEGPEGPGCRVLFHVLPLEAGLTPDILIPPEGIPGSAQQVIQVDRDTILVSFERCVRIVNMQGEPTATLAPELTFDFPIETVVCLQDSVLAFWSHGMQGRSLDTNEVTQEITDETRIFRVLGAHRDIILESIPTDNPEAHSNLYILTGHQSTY

[5] = biological target: Peripheral plasma membrane protein CASK (Homo sapiens) (UniProt O14936); test: Inhibition of CASK in human HeLa cells lysate at 2 uM pre incubated for 15 mins followed by ADP acyl phosphate probe addition and measured after 10 mins by LC-MS/MS analysis relative to control; format: subcellular; details: time 25.0 min
Sequence of Peripheral plasma membrane protein CASK (Homo sapiens) (O14936 whole entry, the tested form may be a part): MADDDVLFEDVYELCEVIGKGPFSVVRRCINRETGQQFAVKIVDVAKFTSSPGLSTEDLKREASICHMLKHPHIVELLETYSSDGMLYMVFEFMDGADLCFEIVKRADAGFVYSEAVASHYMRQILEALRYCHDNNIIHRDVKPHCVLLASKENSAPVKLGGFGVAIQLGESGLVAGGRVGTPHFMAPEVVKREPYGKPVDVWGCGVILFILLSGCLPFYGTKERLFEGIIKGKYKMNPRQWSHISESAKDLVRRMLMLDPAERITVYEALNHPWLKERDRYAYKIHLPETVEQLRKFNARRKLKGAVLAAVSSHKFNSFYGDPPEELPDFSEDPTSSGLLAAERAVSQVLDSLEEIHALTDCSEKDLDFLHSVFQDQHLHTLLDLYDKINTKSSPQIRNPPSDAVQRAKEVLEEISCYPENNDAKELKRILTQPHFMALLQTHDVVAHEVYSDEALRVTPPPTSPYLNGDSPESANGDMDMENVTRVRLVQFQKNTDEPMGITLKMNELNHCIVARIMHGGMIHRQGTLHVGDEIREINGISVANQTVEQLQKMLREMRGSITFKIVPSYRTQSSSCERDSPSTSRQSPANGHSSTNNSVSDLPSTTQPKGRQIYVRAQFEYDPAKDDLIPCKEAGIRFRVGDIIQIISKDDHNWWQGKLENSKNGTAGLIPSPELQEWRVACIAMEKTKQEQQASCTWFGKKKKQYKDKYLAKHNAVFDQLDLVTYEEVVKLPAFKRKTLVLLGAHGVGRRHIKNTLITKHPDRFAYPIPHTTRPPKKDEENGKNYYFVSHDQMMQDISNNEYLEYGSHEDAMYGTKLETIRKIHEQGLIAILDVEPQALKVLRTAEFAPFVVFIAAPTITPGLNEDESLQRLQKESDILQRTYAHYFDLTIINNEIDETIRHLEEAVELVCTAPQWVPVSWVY
Procedure, shortened: (§1)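 KiNativ profiling in HeLa lysate (5 mg/mL total protein). Lysate incubated 15 min with inhibitor at 50, 10, 2, 0.8 or 0 μM. ATP or ADP acylphosphate probe then added (5 μM final) and reacted 10 min. Reaction stopped with urea and analysed by targeted MS, using up to four fragment ions per kinase peptide-probe conjugate. % inhibition taken against untreated lysate. Run in duplicate.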

[6] = biological target: Tyrosine-protein kinase Fer (Homo sapiens, UniProt P16591); test: Inhibition of FER in human HeLa cells lysate at 50 uM pre incubated for 15 mins followed by ATP acyl phosphate probe addition and measured after 10 mins by LC-MS/MS analysis relative to control; format: subcellular; details: time 25.0 min
Sequence of Tyrosine-protein kinase Fer (P16591 whole entry, looked up): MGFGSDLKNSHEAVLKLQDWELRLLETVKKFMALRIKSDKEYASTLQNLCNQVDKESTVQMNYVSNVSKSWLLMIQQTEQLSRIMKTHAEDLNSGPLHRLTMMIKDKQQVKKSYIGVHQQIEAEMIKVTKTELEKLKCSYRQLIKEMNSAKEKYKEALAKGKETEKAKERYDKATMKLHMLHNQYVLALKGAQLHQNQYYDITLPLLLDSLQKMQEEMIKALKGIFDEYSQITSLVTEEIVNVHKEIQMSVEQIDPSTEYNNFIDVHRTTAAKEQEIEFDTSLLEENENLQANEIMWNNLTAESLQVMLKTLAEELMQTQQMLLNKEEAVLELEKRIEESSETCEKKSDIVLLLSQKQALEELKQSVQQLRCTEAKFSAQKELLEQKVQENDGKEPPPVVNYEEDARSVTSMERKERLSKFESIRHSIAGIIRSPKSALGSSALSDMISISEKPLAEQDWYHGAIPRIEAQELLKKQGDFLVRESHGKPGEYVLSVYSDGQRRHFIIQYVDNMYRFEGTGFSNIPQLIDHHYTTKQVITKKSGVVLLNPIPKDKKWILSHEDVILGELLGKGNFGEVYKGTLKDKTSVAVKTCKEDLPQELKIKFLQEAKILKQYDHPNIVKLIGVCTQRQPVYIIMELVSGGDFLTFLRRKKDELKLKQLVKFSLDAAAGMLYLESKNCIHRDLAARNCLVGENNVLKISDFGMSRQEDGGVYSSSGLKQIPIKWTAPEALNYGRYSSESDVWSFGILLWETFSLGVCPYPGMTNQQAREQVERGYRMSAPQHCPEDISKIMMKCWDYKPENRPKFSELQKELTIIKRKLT

[7] = biological target: Cyclin-dependent kinase 9 (Homo sapiens, UniProt P50750); test: Inhibition of CDK9 in human HeLa cells lysate at 50 uM pre incubated for 15 mins followed by ATP acyl phosphate probe addition and measured after 10 mins by LC-MS/MS analysis relative to control; format: subcellular; details: time 25.0 min; procedure, shortened: as §1
Sequence of Cyclin-dependent kinase 9 (P50750 whole entry): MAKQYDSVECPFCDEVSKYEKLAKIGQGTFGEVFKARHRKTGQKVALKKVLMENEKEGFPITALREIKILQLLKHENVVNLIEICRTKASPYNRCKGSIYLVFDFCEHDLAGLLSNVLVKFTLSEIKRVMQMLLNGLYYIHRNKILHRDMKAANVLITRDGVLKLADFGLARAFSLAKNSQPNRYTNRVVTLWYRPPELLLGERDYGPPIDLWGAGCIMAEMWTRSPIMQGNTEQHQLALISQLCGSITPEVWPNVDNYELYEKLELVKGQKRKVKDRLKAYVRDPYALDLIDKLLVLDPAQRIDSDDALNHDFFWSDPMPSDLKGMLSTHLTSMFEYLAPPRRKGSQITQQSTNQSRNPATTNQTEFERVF

[8] = Inhibition of MST4/YSK1 in human HeLa cells lysate at 10 uM pre incubated for 15 mins followed by ATP acyl phosphate probe addition and measured after 10 mins by LC-MS/MS analysis relative to control; details: 25 min, condition cancer
[9] = biological target: Glycogen synthase kinase-3 beta (Homo sapiens, UniProt P49841); test: Inhibition of GSK3B isoform 2 in human HeLa cells lysate at 2 uM pre incubated for 15 mins followed by ATP acyl phosphate probe addition and measured after 10 mins by LC-MS/MS analysis relative to control; format: subcellular; details: time 25.0 min
[10] = biological target: Calcium/calmodulin-dependent protein kinase type II subunit gamma (Homo sapiens, UniProt Q13555); test: Inhibition of CAMK2g in human HeLa cells lysate at 2 uM pre incubated for 15 mins followed by ATP acyl phosphate probe addition and measured after 10 mins by LC-MS/MS analysis relative to control; format: subcellular; details: time 25.0 min
Sequence of Calcium/calmodulin-dependent protein kinase type II subunit gamma (Q13555 whole entry, the tested form may be a part): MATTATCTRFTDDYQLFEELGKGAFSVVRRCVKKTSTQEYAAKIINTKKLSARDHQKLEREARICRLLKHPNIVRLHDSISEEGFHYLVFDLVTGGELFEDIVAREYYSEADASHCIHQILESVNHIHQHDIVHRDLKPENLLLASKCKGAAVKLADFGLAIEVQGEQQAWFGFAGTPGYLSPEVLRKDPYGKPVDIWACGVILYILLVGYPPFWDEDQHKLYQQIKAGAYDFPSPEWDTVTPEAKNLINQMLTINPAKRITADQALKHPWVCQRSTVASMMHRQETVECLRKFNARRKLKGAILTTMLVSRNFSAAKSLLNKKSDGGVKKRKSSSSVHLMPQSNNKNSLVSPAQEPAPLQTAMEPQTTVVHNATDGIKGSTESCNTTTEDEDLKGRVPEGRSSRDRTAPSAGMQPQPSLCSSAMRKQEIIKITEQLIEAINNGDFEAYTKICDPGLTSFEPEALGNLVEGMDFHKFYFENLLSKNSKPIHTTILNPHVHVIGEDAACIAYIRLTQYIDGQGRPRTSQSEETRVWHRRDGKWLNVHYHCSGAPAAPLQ
Procedure, shortened: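 KiNativ-type profiling in HeLa lysate (5 mg/mL total protein). Lysate preincubated 15 min with inhibitor at 50, 10, 2, 0.8 or 0 μM, then ATP or ADP acylphosphate probe added (5 μM final) for 10 min. Reaction stopped with urea and analysed by targeted MS, using up to four fragment ions per kinase peptide-probe conjugate. % inhibition calculated against untreated lysate. Duplicate reactions.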

[11] = biological target: Cyclin-dependent kinase 8/19 (Homo sapiens, UniProt P49336+Q9BWU1); test: Inhibition of CDK8/CDK11 in human HeLa cells lysate at 2 uM pre incubated for 15 mins followed by ATP acyl phosphate probe addition and measured after 10 mins by LC-MS/MS analysis relative to control; format: subcellular; details: time 25.0 min; procedure, shortened: as §1
[12] = biological target: Wee1-like protein kinase (Homo sapiens, UniProt P30291); test: Inhibition of Wee1 in human HeLa cells lysate at 2 uM pre incubated for 15 mins followed by ATP acyl phosphate probe addition and measured after 10 mins by LC-MS/MS analysis relative to control; format: subcellular; details: time 25.0 min
Sequence of Wee1-like protein kinase (P30291 whole entry, looked up): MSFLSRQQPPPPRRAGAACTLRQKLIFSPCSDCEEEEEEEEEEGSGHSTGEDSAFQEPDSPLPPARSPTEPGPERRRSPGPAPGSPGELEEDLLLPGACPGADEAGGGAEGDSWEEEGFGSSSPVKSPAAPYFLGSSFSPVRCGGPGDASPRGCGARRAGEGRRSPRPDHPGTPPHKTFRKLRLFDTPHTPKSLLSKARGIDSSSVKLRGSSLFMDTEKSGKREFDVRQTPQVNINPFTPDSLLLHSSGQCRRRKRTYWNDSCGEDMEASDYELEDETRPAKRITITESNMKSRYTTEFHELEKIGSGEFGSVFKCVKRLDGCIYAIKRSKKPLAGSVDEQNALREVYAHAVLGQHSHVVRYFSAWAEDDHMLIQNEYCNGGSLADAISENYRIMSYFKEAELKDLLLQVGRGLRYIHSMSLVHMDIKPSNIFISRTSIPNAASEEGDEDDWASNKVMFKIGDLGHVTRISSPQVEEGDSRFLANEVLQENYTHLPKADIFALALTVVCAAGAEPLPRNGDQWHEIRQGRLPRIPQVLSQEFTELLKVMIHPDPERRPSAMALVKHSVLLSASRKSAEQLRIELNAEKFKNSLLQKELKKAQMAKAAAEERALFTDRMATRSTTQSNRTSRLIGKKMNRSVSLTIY

[13] = Plasma concentration in Sprague-Dawley rat at 2 mg/kg, po measured after 30 mins by LC-MS/MS analysis; format: ADME, organism-based

## CCOc1cc(N2CCC(O)CC2)ccc1Nc1ncc2c(n1)N(C)c1ccccc1C(=O)N2C
[1]
  Activity: 31%
[2]
  IC50: > 50 µM
[3]
  IC50: > 50 µM
[4]
  inhibition: 22.6%
[5]
  inhibition: 12.1%
[6]
  inhibition: 14.8%
[7]
  inhibition: -0.3%
[8]
  inhibition at 10 µM: 5.1%
[9]
  inhibition: 7.8%
[10]
  inhibition: 3%
[11]
  inhibition: -7.5%
[12]
  inhibition: -5.2%
[13]
  concentration at 0.5 h: ~500 nM

Reference: ChEMBL document CHEMBL5661979, “Pharmacological inhibition of BMK1 suppresses tumor growth through promyelocytic leukemia protein” (Cancer Cell, 2010)
